“Also recorded” adds a separate entry of the source. One block for each molecule: values may come before it.
How the values were obtained:
[1] = biological target: hGPR40 (Homo sapiens, UniProt O14842); test: Calcium flux assay; format: cell-based
[2] = tested on: primary islets from WT mice; test: Insulin secretion from isolated WT mouse islets; format: cell-based; details: 11.2 mmol/L glucose, 90 min
Procedure, shortened: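 Islets came from 2-3-month-old male wild-type C57BL/6 mice and were purified on a Histopaque-1100 gradient. They were exposed to test compound, or linoleic acid as reference ligand, in 11.2 mmol/L glucose. Insulin secretion is expressed as fold over vehicle, analysed by ANOVA with Dunnett's comparison.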

[3] = tested on: normal ICR mice; test: IPGTT in lean ICR mice; format: in vivo, mouse
Procedure, shortened: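 Male ICR mice aged 9-10 weeks were fasted overnight (about 1600 to 0800) and randomized by fasting glucose and body weight. Test compound or vehicle (0.5% methylcellulose/0.25% Tween-80) was given orally 60 min before IP glucose. Serum was sampled at 0, 3, 6 and 15 min and assayed with a Mesoscale rat/mouse insulin kit.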

[4] = tested on: STZ-treated DIO mice; test: Glycemic control in STZ-treated DIO mice; format: in vivo, mouse; details: for glucose AUC during OGTTs on days 7 and 14: oral once daily, LY2881835 30 mg/kg, sitagliptin 3 mg/kg
Procedure, shortened: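 Male DIO mice aged 5–6 months got IP streptozotocin 50 mg/kg twice in one week. Two weeks later, mice with 9 am glucose of 180–300 mg/dL were randomized by body weight and glucose. Dosing was oral, once daily for 16 days: test compound 30 mg/kg given 30 min and sitagliptin 3 mg/kg 60 min before OGTTs on days 1, 7 and 14. Glucose was sampled at 0–120 min and glucose AUC calculated; 7 per group, with age-matched non-STZ mice included.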

[5] = tested on: nuclear hormone receptors, other G-protein-coupled receptors (GPCRs) and enzyme targets; test: Broad range of assays: nuclear hormone receptors, other GPCRs and enzyme targets; details: data not shown
[6] = tested on: diet-induced obese (DIO) mice; test: Glycemic control in DIO mice; format: in vivo, mouse; details: oral 10 mg/kg once daily
Procedure, shortened: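 Male DIO mice aged 5–6 months were acclimated for 2 weeks and randomized by body weight and fasting blood glucose. They received oral test compound at 10 mg/kg or vehicle (0.5% methylcellulose, 0.25% Tween-80) once daily for 15 days, dosed 60 min before oral glucose. OGTTs on days 1 and 15 sampled tail blood at 0, 15, 30, 60 and 120 min by glucometer, averaging two readings.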

[7] = tested on: WT mice; test: OGTT in WT mice; format: in vivo, mouse; details: oral 30 mg/kg, 60 min before OGTT, versus vehicle
Procedure, shortened: (§1)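 Chow-fed male mice aged 2–3 months (WT, GPR40 KO or GPR120 KO) were fasted overnight from about 1600 and randomized at about 0800 by fasting glucose and body weight. Oral test compound 30 mg/kg or vehicle (0.5% methylcellulose, 0.25% Tween-80) was given 60 min before oral glucose 2 g/kg. Tail-blood glucose was read by glucometer at 0, 15, 30, 60 and 120 min, averaging two readings, and analysed by repeated-measures ANOVA.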

[8] = tested on: GPR40 KO mice; test: OGTT in GPR40 KO mice; format: in vivo, mouse; details: oral 30 mg/kg, 60 min before OGTT, versus vehicle
Procedure, shortened: as §1

[9] = Compound exposure in lean mice; format: in vivo, mouse; details: single oral dose 10 mg/kg, over 8 h
Procedure, shortened: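 Male ICR mice; single oral dose in 0.5% methylcellulose/0.25% Tween-80. EDTA-plasma collected by retro-orbital bleed at 0.5, 1, 2, 4 and 8 h post-dose. Total circulating test compound measured by LC-MS.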

[10] = tested on: primary islets from GPR40 KO mice; test: Insulin secretion from isolated GPR40 KO mouse islets; format: cell-based; details: 11.2 mmol/L glucose, 90 min
Procedure, shortened: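 Islets from 2–3-month-old male GPR40 KO mice were purified on a Histopaque-1100 gradient and cultured overnight in RPMI-1640 with 10% FBS and antibiotics. They were preincubated 30 min in EBSS with 0.1% BSA and 2.8 mmol/L glucose. Islets were then incubated 90 min with 2.8 or 11.2 mmol/L glucose plus rising test compound levels (6 batches of 4 islets per condition). Linoleic acid and GLP-1(7-36) amide served as controls. Insulin was measured by ECL, expressed as fold over vehicle, and compared by ANOVA with Dunnett's test.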

[11] = tested on: individuals with T2D; details: oral, 12 weeks, ref Araki et al. 2012, Burant et al. 2012; cited from earlier work
[12] = tested on: Zucker fa/fa rats; test: Glycemic control in fatty Zucker fa/fa rats; format: in vivo, rat; details: oral once daily, LY2881835 1 mg/kg, rosiglitazone 3 mg/kg
Procedure, shortened: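 Male Zucker fa/fa rats aged 2–3 months were acclimated for 2 weeks and randomized by body weight and glucose (n = 6/group). Test compound 1 mg/kg, rosiglitazone 3 mg/kg or vehicle was given orally once daily for 21 days. OGTTs on days 1 and 21 sampled blood at 0, 10, 20, 40 and 60 min, averaging two readings. Age-matched lean rats were included.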

Sequence of hGPR40 (O14842 whole entry): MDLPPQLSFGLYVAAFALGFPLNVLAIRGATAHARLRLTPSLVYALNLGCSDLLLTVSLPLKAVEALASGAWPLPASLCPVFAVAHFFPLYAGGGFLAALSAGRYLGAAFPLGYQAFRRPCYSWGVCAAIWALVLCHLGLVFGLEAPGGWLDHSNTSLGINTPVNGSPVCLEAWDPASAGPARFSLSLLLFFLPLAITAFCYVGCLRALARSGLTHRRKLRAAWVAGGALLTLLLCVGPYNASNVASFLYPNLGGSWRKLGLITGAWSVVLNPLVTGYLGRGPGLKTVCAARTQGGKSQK

EC50 [1]: 164 ± 94 nM
signals in assay systems not expressing GPR40 [5]: No positive signals were detected
hypoglycemia [6]: no evidence of hypoglycemia was observed
SMILES: CC#C[C@@H](CC(=O)O)c1ccc(OCc2ccc(CN3CCC4(C=Cc5ccccc54)CC3)cc2)cc1 [LY2881835, (3S)‐3‐(4‐{[4‐(1′H‐spiro[indene‐1,4′‐piperidin]‐1′‐ylmethyl)benzyl]oxy}phenyl)hex‐4‐ynoic acid]
insulin secretion in WT primary islets [2]: statistically significant increase in insulin secretion
insulin AUC during IPGTT ([3]; oral 10 mg/kg dose group, versus vehicle): statistically significant enhancement in insulin AUC
insulin secretion during IPGTT ([3]; oral 0.3, 1, 3 and 10 mg/kg, 60 min before IP glucose 2 g/kg): clear dose‐dependent enhancement in insulin secretion
blood glucose during OGTT after a single treatment ([4]; oral 30 mg/kg, day 1): lowered blood glucose
glucose AUC during OGTTs on days 7 and 14 [4]: Results are similar
fasting glucose levels at time 0 of the OGTTs ([6]; 60 min after administration): significantly reduced
glucose levels during OGTTs ([6]; OGTTs on days 1 and 15): Significant reductions in glucose levels
glucose levels during OGTT [7]: significant glucose lowering
glucose levels during OGTT [8]: had no effect on glucose levels
plasma concentration time course [9]: peaked and remained elevated at 15, 30, and 60 min followed by a slight decrease in levels throughout the 8 h study
insulin secretion in GPR40 KO primary islets [10]: Enhanced insulin secretion was absent; also recorded: No insulin secretion

SMILES: Cc1cc(OCCCS(C)(=O)=O)cc(C)c1-c1cccc(COc2ccc3c(c2)OC[C@H]3CC(=O)O)c1 [TAK‐875]
HbA1c reduction [11]: superior to historical data with DPPIV inhibitors and comparable with that of sulfonylureas

SMILES: CCCCC/C=C\C/C=C\CCCCCCCC(=O)O [linoleic acid, reference compound]
insulin secretion in GPR40 KO primary islets [10]: a reduction in insulin secretion was seen
insulin secretion in GPR40 KO primary islets ([10]; listed as LA): No insulin secretion

SMILES: CN(CCOc1ccc(CC2SC(=O)NC2=O)cc1)c1ccccn1 (stereo not shown) [rosiglitazone, Rosiglitazone]
blood glucose during OGTT on day 1 [12]: no glucose lowering

SMILES: N[C@@H](CC(=O)N1CCn2c(nnc2C(F)(F)F)C1)Cc1cc(F)c(F)cc1F [sitagliptin, reference compound]
glucose AUC during OGTTs on days 7 and 14 [4]: Results are similar

From paper PMC5226292 (Pharmacology Research & Perspectives, 2016)
